According to ChEMBL document CHEMBL1142436, “Design and synthesis of 4-substituted indolo[3,2-e][1,2,3]triazolo[1,5-a]pyrimidine derivatives with antitumor activity” (2008):

Columns and labels:
Format in all cases: functional
CCRF-CEM = experiment: Growth inhibition of human CCRF-CEM cells after 48 hrs
Method in brief: (§1)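 NCI ~60-line screen. Cells were grown in RPMI 1640 with 5% FBS and 2 mM L-glutamine and plated at 5000–40000 cells/well. After a 24 h preincubation, five drug concentrations from DMSO stocks were added for 48 h at 37 °C. Cells were TCA-fixed, stained with SRB and read at 515 nm. GI50 was taken from time-zero and control absorbances and reported as pGI50.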

K562 = experiment: Growth inhibition of human K562 cells after 48 hrs; conditions: K562, 48 h; method in brief: as §1
[1] = Growth inhibition of human HS578T cells after 48 hrs; conditions: Hs-578T; method in brief: as §1
MDA-MB-435 = experiment: Growth inhibition of human MDA-MB435 cells after 48 hrs; conditions: MDA-MB-435, 48 h; method in brief: as §1
T47D = experiment: Growth inhibition of human T47D cells after 48 hrs
Method in brief: (§2)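 NCI 60-line screen: cells in RPMI 1640 with 5% FBS and 2 mM L-glutamine, plated at 5000–40000 cells/well, grown 24 h (37 °C, 5% CO₂), then exposed to five 10-fold or ½-log dilutions (DMSO stock) for 48 h. Fixed with TCA (final 10% for adherent cells, 16% for suspension cells), then SRB stained with absorbance at 515 nm. GI50 from percentage growth relative to time-zero and control wells.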

A549 = experiment: Growth inhibition of human A549 cells after 48 hrs; conditions: A549, 48 h; method in brief: as §1
HOP-62 = experiment: Growth inhibition of human HOP62 cells after 48 hrs; conditions: HOP-62, 48 h; method in brief: as §1
NCI-H226 = experiment: Growth inhibition of human NCI-H226 cells after 48 hrs; conditions: NCI-H226, 48 h; method in brief: as §1
NCI-H23 = experiment: Growth inhibition of human NCI-H23 cells after 48 hrs; conditions: Homo sapiens, NCI-H23, 48 h; method in brief: as §1
NCI-H322M = experiment: Growth inhibition of human NCI-H322M cells after 48 hrs; method in brief: as §1
NCI-H522 = experiment: Growth inhibition of human NCI-H522 cells after 48 hrs; conditions: NCI-H522, 48 h; method in brief: as §1
COLO 205 = experiment: Growth inhibition of human COLO205 cells after 48 hrs; conditions: COLO 205, 48 h; method in brief: as §1
HCT-116 = experiment: Growth inhibition of human HCT116 cells after 48 hrs; conditions: HCT-116, 48 h; method in brief: as §1
HCT-15 = experiment: Growth inhibition of human HCT15 cells after 48 hrs; conditions: HCT-15, 48 h; method in brief: as §1
SF-295 = experiment: Growth inhibition of human SF295 cells after 48 hrs; conditions: SF-295, 48 h; method in brief: as §1
SF-539 = experiment: Growth inhibition of human SF539 cells after 48 hrs; conditions: SF-539, 48 h; method in brief: as §1
SNB-19 = experiment: Growth inhibition of human SNB19 cells after 48 hrs; conditions: SNB-19, 48 h; method in brief: as §2
LOX IMVI = experiment: Growth inhibition of human LOXIMVI cells after 48 hrs; method in brief: as §1
Malme-3M = experiment: Growth inhibition of human MALME3M cells after 48 hrs; method in brief: as §1
M14 = experiment: Growth inhibition of human M14 cells after 48 hrs; conditions: M14, 48 h; method in brief: as §1
SK-MEL-2 = experiment: Growth inhibition of human SK-MEL2 cells after 48 hrs; conditions: SK-MEL-2, 48 h; method in brief: as §1
SK-MEL-5 = experiment: Growth inhibition of human SK-MEL5 cells after 48 hrs; conditions: SK-MEL-5, 48 h; method in brief: as §1
UACC-62 = experiment: Growth inhibition of human UACC62 cells after 48 hrs; conditions: UACC-62, 48 h; method in brief: as §2
IGROV-1 = experiment: Growth inhibition of human IGROV1 cells after 48 hrs; conditions: IGROV-1, 48 h; method in brief: as §1
OVCAR-3 = experiment: Growth inhibition of human OVCAR-3 cells after 48 hrs; conditions: OVCAR-3, 48 h; method in brief: as §1
OVCAR-8 = experiment: Growth inhibition of human OVCAR8 cells after 48 hrs; conditions: OVCAR-8, 48 h; method in brief: as §1
ACHN = experiment: Growth inhibition of human ACHN cells after 48 hrs; method in brief: as §1
TK-10 = experiment: Growth inhibition of human TK10 cells after 48 hrs; conditions: TK-10, 48 h; method in brief: as §2
UO-31 = experiment: Growth inhibition of human UO31 cells after 48 hrs; conditions: UO-31, 48 h; method in brief: as §2
[2] = read-out: Log LC50 (the source's name) (converted)

## Cn1c2ccccc2c2c(=O)n(CCCC(=O)NCC(=O)N(C(=O)NC3CCCCC3)C3CCCCC3)c3c(-c4ccccc4)nnn3c21
CCRF-CEM
  GI50: 8.32 µM
  LC50: > 100 µM
CCRF-CEM; read-out: pTGI (converted)
  TGI: 57.5 µM
K562
  GI50: 22.9 µM
  LC50: > 50.1 µM
K562; read-out: pTGI (converted)
  TGI: > 100 µM
[1]
  GI50: 9.33 µM
  LC50 (50% lethal concentration): > 100 µM
[1]; read-out: pTGI (converted)
  TGI: > 100 µM
MDA-MB-435
  GI50: 25.1 µM
  LC50: > 100 µM
MDA-MB-435; read-out: pTGI (converted)
  TGI: > 100 µM
T47D; [2]
  CC50: > 100 µM
T47D; read-out: pTGI (converted)
  TGI: > 100 µM
A549
  GI50: 38 µM
A549; [2]
  CC50: > 50.1 µM
A549; read-out: pTGI (converted)
  TGI: > 50.1 µM
HOP-62
  GI50: 15.1 µM
  LC50: 87.1 µM
HOP-62; read-out: pTGI (converted)
  TGI: 36.3 µM
NCI-H226
  GI50: 39.8 µM
NCI-H226; [2]
  CC50: > 100 µM
NCI-H226; read-out: pTGI
  TGI: > 100 µM
NCI-H23
  GI50: 15.5 µM
NCI-H23; [2]
  CC50: 69.2 µM
NCI-H23; read-out: pTGI (converted)
  TGI: 33.1 µM
NCI-H322M
  GI50: > 100 µM
  LC50: > 100 µM
NCI-H322M; read-out: pTGI (converted)
  TGI: > 100 µM
NCI-H522
  GI50: 15.8 µM
  LC50: > 100 µM
NCI-H522; read-out: pTGI (converted)
  TGI: 81.3 µM
COLO 205
  GI50: 2.82 µM
  LC50: > 100 µM
COLO 205; read-out: pTGI (converted)
  TGI: > 100 µM
HCT-116
  GI50: 14.1 µM
  LC50: > 100 µM
HCT-116; read-out: pTGI (converted)
  TGI: 42.7 µM
HCT-15
  GI50: 10.7 µM
  LC50: > 100 µM
HCT-15; read-out: pTGI
  TGI: > 100 µM
SF-295
  GI50: > 100 µM
  LC50: > 100 µM
SF-295; read-out: pTGI (converted)
  TGI: > 100 µM
SF-539
  LC50 (concentration killing 50% of cells): > 100 µM
SF-539; read-out: pTGI (converted)
  TGI: 57.5 µM
SNB-19
  LC50: > 100 µM
SNB-19; read-out: pTGI (converted)
  TGI: > 100 µM
LOX IMVI
  GI50: 13.2 µM
  LC50 (lethal concentration, 50% cell kill): > 100 µM
LOX IMVI; read-out: pTGI (converted)
  TGI: 97.7 µM
Malme-3M
  GI50: 46.8 µM
  LC50: > 100 µM
Malme-3M; read-out: pTGI (converted)
  TGI: > 100 µM
M14
  GI50: 30.9 µM
  LC50: > 100 µM
M14; read-out: pTGI (converted)
  TGI: > 100 µM
SK-MEL-2
  GI50: 33.1 µM
  LC50: > 100 µM
SK-MEL-2; read-out: pTGI (converted)
  TGI: > 100 µM
SK-MEL-5
  GI50: 6.03 µM
  LC50: > 100 µM
SK-MEL-5; read-out: pTGI (converted)
  TGI: 31.6 µM
UACC-62
  GI50: 25.7 µM
  LC50: > 100 µM
UACC-62; read-out: pTGI (converted)
  TGI: > 100 µM
IGROV-1
  GI50: 2.82 µM
  LC50: > 100 µM
IGROV-1; read-out: pTGI (converted)
  TGI: 33.1 µM
OVCAR-3
  GI50: 19.5 µM
  LC50: > 100 µM
OVCAR-3; read-out: pTGI (converted)
  TGI: 95.5 µM
OVCAR-8
  LC50: > 100 µM
ACHN
  GI50: 26.3 µM
  LC50: > 100 µM
ACHN; read-out: pTGI (converted)
  TGI: > 100 µM
TK-10
  GI50: > 100 µM
  LC50: > 100 µM
TK-10; read-out: pTGI (converted)
  TGI: > 100 µM
UO-31
  GI50: 31.6 µM
  LC50: > 100 µM
UO-31; read-out: pTGI (converted)
  TGI: > 100 µM
